Sampled rows, rich in hits. Any-hit rate of the full collection: about 1.9%.
SR-BI uptake up – activators of SR-BI mediated HDL lipid uptake; AID 504775; activation, % at 12.5 µM; hit rate 0.096% among 320,000; CHO ldlA[mSR-BI] cells, DiI-HDL uptake fluorescence, 3 h; 100 = double the neutral-control signal;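 active means mean replicate activation of at least 60% and every replicate at or above 60%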;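 further: 0% = median plate neutral-control signal and 100% = twice that signal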
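Material: SR-BI-overexpressing, LDLR-lacking CHO cells | Dosing: Single compound concentration, delivered by pin transfer | Probe or stimulus: Labelled HDL, 10 µg/mL | Signal: Bottom-read cell fluorescence after medium removal, ex 550/em 595 nm | Schedule: 3 h, 37 °C | Evaluation: HDL uptake via cellular fluorescence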
Rin1-Abl PPI inh – inhibitors of human Rin1-Abl protein interaction | hit rate 0.4% among 360,000 | TR-FRET Rin1/Abl binding, biochemical | P00519+Q13671 | inhibition, % at 7.35 µM; in the data active means inhibition above about 5%, passing the limit was not always enough
GRK2 inh – inhibitors of human GRK2 displacing RNA aptamer | hit rate 0.59% among 330,000 | P25098 | bead flow cytometry, FAM-aptamer displacement from GRK2 | AID 488847 | inhibition of aptamer binding, % at 10 µM;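 active means inhibition of aptamer binding above 40%, roughly 3 SD of noise, on plates passing a quality check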;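 further: median bead fluorescence of bound FAM aptamer so fluorescent compounds give negative values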
SR-BI DiI inh – inhibitors of mouse SR-BI mediated HDL lipid uptake; hit rate 0.96% among 320,000; inhibition, % at 12.5 µM; ldlA[mSR-BI] CHO cells, DiI-HDL uptake fluorescence, 3 h; Q61009;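 active means mean replicate inhibition of at least 70% and a set share of replicates each scoring 70 or more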;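 further: 0% = median of neutral control wells and 100% = median of positive control wells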
Target sequence (Q61009 whole entry, looked up): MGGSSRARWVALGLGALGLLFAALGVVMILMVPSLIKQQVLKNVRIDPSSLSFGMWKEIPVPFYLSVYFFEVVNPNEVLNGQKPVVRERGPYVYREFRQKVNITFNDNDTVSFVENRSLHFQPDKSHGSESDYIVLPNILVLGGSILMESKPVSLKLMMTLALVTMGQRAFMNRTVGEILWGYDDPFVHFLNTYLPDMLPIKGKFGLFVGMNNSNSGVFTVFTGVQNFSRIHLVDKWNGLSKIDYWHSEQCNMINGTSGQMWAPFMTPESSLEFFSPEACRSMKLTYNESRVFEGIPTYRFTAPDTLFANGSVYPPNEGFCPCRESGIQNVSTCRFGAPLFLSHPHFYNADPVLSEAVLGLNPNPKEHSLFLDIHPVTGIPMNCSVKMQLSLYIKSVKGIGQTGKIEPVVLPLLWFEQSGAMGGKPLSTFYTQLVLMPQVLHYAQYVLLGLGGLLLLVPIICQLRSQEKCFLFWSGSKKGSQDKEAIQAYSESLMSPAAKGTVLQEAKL
GRK2 CP1 – confirmation of human GRK2 inhibitors displacing RNA aptamer; shares compounds with GRK2 inh; bead-bound GRK2, FAM-aptamer displacement, flow cytometry; aptamer displacement, % at 10 µM; hit rate 4% among 2,000; AID 504451;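 active means aptamer displacement above 40%, near three times the noise of non-fluorescent compounds, on plates passing quality checks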;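 further: negative values mostly reflect intrinsic compound fluorescence rather than true enhancement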
FAM quench CP1 – aptamer fluorescence quenching in GRK2 counter-screen | shares compounds with GRK2 inh | Carboxyfluorescein RNA aptamer on beads, flow cytometry quenching; active compounds read low | fluorescence response (% of DMSO), % at 10 µM | 2,000 tested, under 10 active | AID 504580;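 active means compounds that quench the bead-bound fluorescent RNA probe, cutting fluorescence to under half of the solvent control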;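 further: counterscreen run without GRK2 so only probe quenching by compound is measured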
* marks the source's active call; other numbers are inactive results; . = no result given.

SMILES | SR-BI uptake up | Rin1-Abl PPI inh | GRK2 inh | SR-BI DiI inh | GRK2 CP1 | FAM quench CP1
Cc1ccc(S(=O)(=O)N2CCOCC2)cc1NC(=O)CSc1nnnn1C1CC1 | . | 0 | . | . | . | .
CCCCN(C(=O)c1cccc(-n2cccc2)c1)c1c(N)n(Cc2ccccc2)c(=O)[nH]c1=O | 4 | 2 | 46* | -4 | 10 | 97
O=[N+]([O-])c1cc(Br)c(O)c(C=Nc2ccc(N3CCOCC3)cc2)c1 | -12 | -5 | 51* | 12 | 0 | 103
CCOC(=O)C1(CCc2ccccc2)CCN(C(=O)CN2C(=O)CSC2=O)CC1 | -41 | 5 | 92* | 41 | -5 | 99
NC(=S)N/N=C/c1ccc2ccccc2c1 | -28 | -3 | 4 | 28 | . | .
CCOc1ccc(NS(=O)(=O)c2cc(C(=O)NCCN3CCOCC3)ccc2C)cc1 | -3 | 4 | 4 | 3 | . | .
COCCNc1oc(/C=C/c2ccccc2OC)nc1S(=O)(=O)c1ccccc1 | -27 | 2 | 0 | 27 | . | .
O=C(NCc1ccccc1Cl)c1cccc(NC2=NC3CS(=O)(=O)CC3S2)c1 (stereo not drawn) | -3 | 1 | 2 | 3 | -2 | 97
CC(C)Sc1nnc(SCC(=O)NCCCN2CCCC2=O)s1 | 15 | 1 | 2 | -15 | . | .
O=C(c1cccc(S(=O)(=O)N2CCc3ccccc32)c1)N1CCN(c2ccccn2)CC1 | -7 | 0 | 2 | 7 | 0 | 97
N#Cc1ccc(S(=O)(=O)N2CCCCC2c2cc(C(=O)NCc3ccccc3)no2)cc1 (stereo not drawn) | . | 2 | . | . | . | .
Cc1cc(C)cc(C(O)c2ncc(-c3ccccc3C)[nH]2)c1 (stereo not drawn) | . | 0 | . | . | . | .
Cc1ccc(-n2nc(C)c(C(=O)Nc3cccc(C(=O)NC4CC4)c3)n2)c(C)c1 | -61 | 1 | 0 | 61 | -1 | 103
COC(=O)CCC(=O)NS(=O)(=O)c1ccc(N=NN2CCOCC2)cc1 | 5 | 2 | 2 | -5 | . | .
O=C(CNC(=O)c1ccccc1)N/N=C/c1ccccc1Cl | 8 | -2 | 47* | -8 | -1 | 97
CC(C)(C)n1cnc2cc(NCc3ccc(Br)cc3)ccc21 | -13 | 4 | 0 | 13 | -5 | 96
COC(=O)N1CCCCC1c1cc(C(=O)NCc2cccnc2)no1 (stereo not drawn) | . | -3 | . | . | . | .
NC(=S)N/N=C/c1ccccc1O | . | -3 | 1 | . | . | .
Cc1cc2cc3c(cc2nc1SCC(=O)OC(C)C)OCCO3 | -47 | -20 | 0 | 47 | . | .
COc1cccc(NC(=O)c2cccnn2)c1 | -3 | -2 | 41* | 3 | 0 | 98
O=C(c1ccc(Cl)c(S(=O)(=O)NCc2ccccc2)c1)N1CCN(c2ccccn2)CC1 | -21 | -1 | 2 | 21 | -2 | 103
N#Cc1ccc(/C=C/C(=O)c2ccccc2)cc1 | 16 | -2 | 51* | -16 | 2 | 97
Cc1ccc(C)c(NC(=O)CCN2C(=O)C3CC=CCC3C2=O)c1 (stereo not drawn) | -1 | 2 | 68* | 1 | 1 | 97
CC(C)(C)c1ccc(-c2n[nH]c(=S)n2CC2CCCO2)cc1 (stereo not drawn) | -19 | 0 | 1 | 19 | . | .
O=C(NCCC1=CCCCC1)C1CCN(c2nnc(-n3cccc3)s2)CC1 | -17 | 0 | 3 | 17 | -2 | 98
SMILES | SR-BI uptake up | Rin1-Abl PPI inh | GRK2 inh | SR-BI DiI inh | GRK2 CP1 | FAM quench CP1
CCOC(=O)COc1ccc2c(c1)c(C(C)=O)c(C)n2-c1ccccc1 | -56 | -2 | 1 | 56 | . | .
COCCCN1C(=O)C(=O)/C(=C(/O)c2ccc(S(=O)(=O)N3CCCCC3)cc2)C1c1ccc(O)cc1 (stereo not drawn) | 31 | 6 | 0 | -31 | -4 | 95
Cc1ccc(CNC(=O)COC(=O)Cc2ccc(-c3ccccc3)cc2)cc1 | -7 | 2 | 0 | 7 | -3 | 99
COc1cc(Cl)c([C@@H]2C[C@H]3CN(c4ccccc4)C(=O)[C@]34CCCN24)cc1OC | -18 | -3 | 70* | 18 | 0 | 97
O=C(COC(=O)Cc1ccc(-c2ccccc2)cc1)NCc1ccc(F)cc1 | 18 | -1 | 8 | -18 | -1 | 99
O=CN1CCN(C(=O)c2cccc([N+](=O)[O-])c2)CC1 | 32 | -2 | . | -32 | . | .
Cc1cc(=O)oc2cc(OC(C(=O)O)c3ccccc3)ccc12 (stereo not drawn) | 6 | 3 | 84* | -6 | -25 | 214
O=C(Cc1cccc2ccccc12)Nc1ccccc1 | 6 | -1 | 3 | -6 | . | .
O=C(c1cc(C2CC2)nn1-c1ccccc1)N1CCN(Cc2c(F)cccc2Cl)CC1 | 3 | 7 | 1 | -3 | . | .
COc1ccc(CN2C[C@@H](CO)O[C@@H](n3cnc4c(NCCN(C)C)ncnc43)C2)cc1 | . | -2 | . | . | . | .
Cc1ccc(S(=O)(=O)Oc2cccc(N3C(=O)C4CC=CCC4C3=O)c2)cc1 (stereo not drawn) | . | 3 | 71* | . | 1 | 100
c1ccc(-c2nnc(-c3ccco3)o2)cc1 | 7 | -1 | 1 | -7 | . | .
COc1ccc(OC)c(C2C(C#N)=C(N)Oc3cc(N)ccc32)c1 (stereo not drawn) | 4 | 2 | 0 | -4 | . | .
COc1cc(OC)nc(Nc2nc(C(N)Cc3ccc(C(F)(F)F)cc3)cs2)n1 (stereo not drawn) | . | 2 | . | . | . | .
O=C1C(Nc2ccccc2)=CC(c2ccc(O)cc2)N1c1ccccc1 (stereo not drawn) | . | -2 | 0 | . | . | .
COc1ccccc1CNc1ccc(CNc2ncn[nH]2)cc1 | -27 | 3 | 52* | 27 | -1 | 98
O=C(Nc1ccc(S(=O)(=O)Nc2nccs2)cc1)c1cc(-c2ccccc2Cl)nc2ccccc12 | 6 | 2 | 1 | -6 | 2 | 108
CCCOc1ccc(OC(=O)Cc2ccc(OC)c(S(=O)(=O)N3CCOCC3)c2)cc1 | 9 | 3 | 100* | -9 | -7 | 100
O=C1COc2ccc(C(=O)COC(=O)/C=C/c3ccc(Br)o3)cc2N1 | 8 | -1 | 57* | -8 | 2 | 93
CCc1ccc(N=C2NC(=O)/C(=C/c3cc(Br)c(OCC(=O)O)c(OC)c3)S2)cc1 | -1 | 1 | 0 | 1 | . | .
Cc1cc2nc(N3C(=O)CNC3=S)sc2cc1C | 9 | -2 | 75* | -9 | -1 | 97
CN(C[C@@H](CC1CCCCC1)N(C[C@H](Cc1ccccc1)N(CCc1ccccc1)N=O)N=O)N=O | 31 | 0 | . | -31 | . | .
Cc1cccc(C)c1NC(=O)COC(=O)CN1C(=O)C2CCCCC2C1=O (stereo not drawn) | -8 | 5 | 0 | 8 | . | .

Source: PubChem BioAssay (several laboratories)
